Source: ChEMBL document CHEMBL6092224, “The Discovery and Preclinical Profile of ALG-000184, a Prodrug of the Potent Hepatitis B Virus Capsid Assembly Modulator ALG-001075” (J Med Chem, 2024)
Activity calls are given as the source filed them. No cut-off for these calls is given here.

How the values were obtained:
[1] = Tmax in C57BL/6J mouse at 5 mg/kg, po by LC-MS/MS analysis; type: ADME, organism-based; conditions: in vivo
Procedure, shortened: (§1)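 Fasted males (C57BL6 mice, Sprague−Dawley rats, beagle dogs, cynomolgus monkeys) given a single oral solution dose of 5 mg/kg in 80% PEG 400 in water. Plasma sampled over time, analysed by LC-MS/MS. Noncompartmental analysis used nominal doses and nominal sampling times.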

[2] = Ratio of drug concentration in blood to plasma in Cynomolgous monkey at 5 uM incubated for 60 mins; type: ADME, cell-free, Macaca fascicularis; conditions: cynomolgus monkey
Procedure, shortened: (§2)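 Compound at 5 μM in whole blood of each species, 37 ± 1 °C for 60 min; blood-to-plasma ratio and red blood cell partitioning determined.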

[3] = Oral bioavailability in Sprague-Dawley rat at 5 mg/kg by LC-MS/MS analysis; type: ADME, organism-based; conditions: in vivo
Procedure, shortened: (§3)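 Fasted male C57BL6 mice, Sprague–Dawley rats, beagle dogs, cynomolgus monkeys; single IV dose 1 mg/kg or PO solution 5 mg/kg in 80% PEG 400 in water; plasma concentrations measured, noncompartmental analysis with nominal doses and times; F from PO vs IV AUC.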

Mus musculus [4] = assay: Effect on HBeAg level in C57BL/6 mouse infected with AAV-Hepatitis B virus at 15 to 50 mg/kg, po qd for 56 days followed by induction of compound washout period for 14 days; type: functional, organism-based; conditions: dose 15-50 mg/kg, time 70.0 day
Bile salt export pump = Bile salt export pump (Homo sapiens, UniProt O95342); assay: Inhibition of BSEP (unknown origin) transfected in HEK293 cells; type: cell-based
Bile salt export pump, sequence (O95342 whole entry): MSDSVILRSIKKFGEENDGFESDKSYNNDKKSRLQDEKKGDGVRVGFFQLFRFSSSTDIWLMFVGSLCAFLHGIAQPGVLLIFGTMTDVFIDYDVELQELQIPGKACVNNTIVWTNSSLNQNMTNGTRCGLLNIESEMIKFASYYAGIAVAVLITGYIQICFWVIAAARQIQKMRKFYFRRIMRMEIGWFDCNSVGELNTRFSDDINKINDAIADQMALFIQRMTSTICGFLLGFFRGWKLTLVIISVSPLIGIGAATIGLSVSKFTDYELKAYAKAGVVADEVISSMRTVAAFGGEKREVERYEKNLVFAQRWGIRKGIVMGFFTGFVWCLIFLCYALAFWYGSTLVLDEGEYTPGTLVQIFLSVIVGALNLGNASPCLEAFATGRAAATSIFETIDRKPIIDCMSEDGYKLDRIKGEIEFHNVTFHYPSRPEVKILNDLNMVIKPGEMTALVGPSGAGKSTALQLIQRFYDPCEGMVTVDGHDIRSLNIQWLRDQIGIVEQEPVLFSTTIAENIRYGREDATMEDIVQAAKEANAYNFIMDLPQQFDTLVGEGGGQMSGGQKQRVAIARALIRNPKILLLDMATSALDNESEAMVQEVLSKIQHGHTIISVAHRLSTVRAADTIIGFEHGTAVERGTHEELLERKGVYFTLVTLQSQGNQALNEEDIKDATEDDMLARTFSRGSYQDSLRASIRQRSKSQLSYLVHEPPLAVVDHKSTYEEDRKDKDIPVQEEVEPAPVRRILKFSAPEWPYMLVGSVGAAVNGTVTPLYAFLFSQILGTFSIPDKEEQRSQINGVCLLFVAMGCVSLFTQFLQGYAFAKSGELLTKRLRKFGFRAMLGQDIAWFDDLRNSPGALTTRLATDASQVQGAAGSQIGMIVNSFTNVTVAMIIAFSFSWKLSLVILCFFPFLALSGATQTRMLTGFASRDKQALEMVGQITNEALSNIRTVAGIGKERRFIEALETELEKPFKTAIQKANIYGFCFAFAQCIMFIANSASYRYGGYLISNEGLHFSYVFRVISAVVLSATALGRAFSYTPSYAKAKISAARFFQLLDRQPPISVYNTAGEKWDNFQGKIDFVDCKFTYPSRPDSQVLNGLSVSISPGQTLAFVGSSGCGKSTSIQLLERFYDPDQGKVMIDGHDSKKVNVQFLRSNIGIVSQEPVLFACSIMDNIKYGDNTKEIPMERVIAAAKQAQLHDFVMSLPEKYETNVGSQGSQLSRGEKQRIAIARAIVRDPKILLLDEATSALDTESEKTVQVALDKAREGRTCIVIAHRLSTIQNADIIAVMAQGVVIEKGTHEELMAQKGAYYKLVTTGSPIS

[5] = Toxicity in C57BL/6 mouse infected with AAV-Hepatitis B virus assessed as change in body weight at 15 mg/kg, po bid for 56 days followed by induction of compound washout period for 14 days; type: organism-based; conditions: in vivo, 1680 h, time 70 day
[6] = Oral bioavailability in Beagle dog at 5 mg/kg by LC-MS/MS analysis; type: ADME, organism-based, Canis lupus familiaris; conditions: in vivo; procedure, shortened: as §3
[7] = AUC (infinity) in Cynomolgous monkey at 5 mg/kg, po by LC-MS/MS analysis; type: ADME, organism-based, Macaca fascicularis; conditions: cynomolgus monkey, in vivo
Procedure, shortened: (§4)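 Single dose to fasted male C57BL6 mice, Sprague-Dawley rats, beagle dogs and cynomolgus monkeys, either IV at 1 mg/kg or PO as a solution at 5 mg/kg, in 80% PEG 400 in water. Plasma concentrations were measured by LC-MS/MS. PK parameters come from noncompartmental analysis using nominal doses and nominal sampling times.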

[8] = biological target: Solute carrier family 22 member 1 (Homo sapiens, UniProt O15245); assay: Inhibition of OCT1 (unknown origin) transfected in HEK293 cells; type: cell-based
Solute carrier family 22 member 1, sequence (O15245 whole entry): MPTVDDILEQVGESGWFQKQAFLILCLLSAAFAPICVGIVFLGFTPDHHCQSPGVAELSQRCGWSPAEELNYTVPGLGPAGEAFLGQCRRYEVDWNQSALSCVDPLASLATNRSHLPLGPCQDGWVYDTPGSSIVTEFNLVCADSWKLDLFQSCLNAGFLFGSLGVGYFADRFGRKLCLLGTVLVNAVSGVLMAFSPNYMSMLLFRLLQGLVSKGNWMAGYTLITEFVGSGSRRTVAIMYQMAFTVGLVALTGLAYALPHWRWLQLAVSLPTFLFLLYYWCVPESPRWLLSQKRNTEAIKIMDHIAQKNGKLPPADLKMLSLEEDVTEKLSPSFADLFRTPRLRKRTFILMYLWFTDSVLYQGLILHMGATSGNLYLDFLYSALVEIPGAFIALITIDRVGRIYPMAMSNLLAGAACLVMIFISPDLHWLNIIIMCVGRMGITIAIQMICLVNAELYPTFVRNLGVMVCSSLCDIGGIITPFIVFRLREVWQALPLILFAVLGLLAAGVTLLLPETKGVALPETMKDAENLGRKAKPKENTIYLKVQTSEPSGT
Procedure, shortened: (§5)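 HEK-293 cells transfected with the uptake transporter; uptake of known probe substrates measured with test compound at eight concentrations (0.0229–50.0 μM or 0.0457–100 μM); inhibition at each concentration used to calculate IC50.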

[9] = Plasma protein binding in mouse at 1 uM incubated for 4 to 24 hrs by equilibrium dialysis method; type: ADME, cell-free; conditions: time 4-24 hrs, read-out: PPB (converted)
Procedure, shortened: (§6)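 Rapid equilibrium dialysis in mouse, rat, dog, monkey or human plasma for 4 or 24 h; test concentrations 1, […].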

[10] = Volume of distribution at steady state in C57BL/6J mouse at 1 mg/kg, iv by LC-MS/MS analysis; type: ADME, organism-based; conditions: in vivo, read-out: Vdss
Procedure, shortened: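 Fasted males (C57BL6 mice, Sprague−Dawley rats, beagle dogs, cynomolgus monkeys) given a single IV dose of 1 mg/kg in 80% PEG 400 in water. Plasma concentrations measured by LC-MS/MS. Vss derived by noncompartmental analysis using nominal dose and nominal sampling times.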

[11] = Plasma protein binding in rat at 1 uM incubated for 4 to 24 hrs by equilibrium dialysis method; type: ADME, cell-free; conditions: time 4-24 hrs, read-out: PPB (converted); procedure, shortened: as §6
[12] = AUC (infinity) in Beagle dog at 5 mg/kg, po by LC-MS/MS analysis; type: ADME, organism-based, Canis lupus familiaris; conditions: in vivo; procedure, shortened: as §4
Hepatitis B virus = assay: Antiviral activity against HBV infected in human HepG2.117 cells by qPCR analysis; type: functional, organism-based
Procedure, shortened: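 HepG2.117 cells (integrated genotype D HBV genome, Tet-off promoter; kept in 1 μg/mL doxycycline) were seeded at 20,000 cells/well and given serial compound dilutions (2% DMSO) for 3 days at 37 °C. Lysates were taken in 0.33% NP40. Intracellular HBV DNA was quantified by qPCR and EC50/EC90 derived. For serum shift, 40% human serum was present during incubation. Mean ± SEM, n=3 (serum) or 13.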

[13] = Effect on mitochondrial biogenesis in human HepG2 cells upto 10 uM; type: toxicity, cell-based; conditions: hepg2, 10 µM
Mus musculus [14] = assay: Effect on HBsAg level in C57BL/6 mouse infected with AAV-Hepatitis B virus at 15 mg/kg, po bid for 56 days followed by induction of compound washout period for 14 days; type: functional, organism-based; conditions: time 70.0 day
MDCKII-MDR1 = assay: Substrate activity at p-gp in MDCKII-MDR1 cells incubated for 150 mins; type: cell-based; conditions: Canis lupus familiaris
Procedure, shortened: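 P-gp substrate test in MDR1-MDCK II and parental MDCK II cells, with or without the P-gp inhibitor GF120918, 150 min incubation. Parent compound run at 2 μM; prodrug at 2, 10 and 100 μM.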

[15] = Clearance in Cynomolgous monkey at 1 mg/kg, iv by LC-MS/MS analysis; type: ADME, organism-based, Macaca fascicularis; conditions: cynomolgus monkey, in vivo; procedure, shortened: as §4
[16] = Tmax in Beagle dog at 5 mg/kg, po by LC-MS/MS analysis; type: ADME, organism-based, Canis lupus familiaris; conditions: in vivo; procedure, shortened: as §1
[17] = Clearance in Sprague-Dawley rat at 1 mg/kg, iv by LC-MS/MS analysis; type: ADME, organism-based; conditions: in vivo; procedure, shortened: as §4
[18] = Toxicity in C57BL/6 mouse infected with AAV-Hepatitis B virus assessed as change in ALT level at 15 to 50 mg/kg, po qd for 56 days followed by induction of compound washout period for 14 days; type: organism-based; conditions: in vivo, 1680 h, dose 15-50 mg/kg, time 70 day
[19] = AUC (infinity) in Sprague-Dawley rat at 5 mg/kg, po by LC-MS/MS analysis; type: ADME, organism-based; conditions: in vivo; procedure, shortened: as §4
[20] = biological target: Organic anion transporter 3 (Homo sapiens, UniProt Q8TCC7); assay: Inhibition of OAT3 (unknown origin) transfected in HEK293 cells; type: cell-based; procedure, shortened: as §5
Organic anion transporter 3, sequence (Q8TCC7 whole entry): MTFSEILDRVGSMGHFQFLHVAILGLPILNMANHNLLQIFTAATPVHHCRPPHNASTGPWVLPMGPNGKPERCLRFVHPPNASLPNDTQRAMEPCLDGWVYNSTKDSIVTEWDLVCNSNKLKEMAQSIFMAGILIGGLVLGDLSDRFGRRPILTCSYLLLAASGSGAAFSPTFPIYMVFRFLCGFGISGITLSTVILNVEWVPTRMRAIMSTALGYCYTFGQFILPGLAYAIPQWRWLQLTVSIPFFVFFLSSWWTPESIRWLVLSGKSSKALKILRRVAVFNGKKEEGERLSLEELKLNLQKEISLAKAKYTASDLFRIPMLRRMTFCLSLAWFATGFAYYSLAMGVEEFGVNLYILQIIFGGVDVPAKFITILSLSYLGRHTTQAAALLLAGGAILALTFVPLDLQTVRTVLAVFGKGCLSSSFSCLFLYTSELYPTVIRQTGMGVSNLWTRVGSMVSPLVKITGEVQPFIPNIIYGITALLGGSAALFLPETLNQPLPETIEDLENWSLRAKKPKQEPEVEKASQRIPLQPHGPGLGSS

[21] = Ratio of drug concentration in blood to plasma in dog at 5 uM incubated for 60 mins; type: ADME, cell-free, Canis lupus familiaris; procedure, shortened: as §2
[22] = Toxicity in C57BL/6 mouse infected with AAV-Hepatitis B virus assessed as change in ALT level at 15 mg/kg, po bid for 56 days followed by induction of compound washout period for 14 days; type: organism-based; conditions: in vivo, 1680 h, time 70 day
[23] = Plasma protein binding in Cynomolgous monkey at 2 uM incubated for 4 to 24 hrs by equilibrium dialysis method; type: ADME, cell-free, Macaca fascicularis; conditions: cynomolgus monkey, time 4-24 hrs, read-out: PPB (converted)
Procedure, shortened: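 Rapid equilibrium dialysis in mouse, rat, dog, monkey or human plasma for 4 or 24 h at 2 μM.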

[24] = Stability in simulated gastric fluid for >=13 hrs; type: physicochemical; conditions: simulated gi fluid
Procedure, shortened: (§7)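 Stability tested in simulated gastric fluid containing pepsin and simulated intestinal fluid containing pancreatin.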

[25] = Prodrug conversion in high fat diet-fed Beagle dog assessed as formation of N-(3-cyano-4-fluorophenyl)-4-(2-((3-ethynyloxetan-3-yl)amino)-2-oxoacetyl)-1,3,5-trimethyl-1H-pyrrole-2-carboxamide metabolite at 5 mg/kg, po measured for 96 hrs; type: ADME, organism-based, Canis lupus familiaris; conditions: in vivo
[26] = Stability in simulated intestinal fluid for >24 hrs; type: physicochemical; conditions: simulated gi fluid; procedure, shortened: as §7

Structure (SMILES): C#CC1(NC(=O)C(=O)c2c(C)c(C(=O)Nc3ccc(F)c(C#N)c3)n(C)c2C)COC1
- Tmax [1]: 1 h
- blood plasma ratio at 1 h, 5 µM [2]: 0.83
- bioavailability [3]: 62.8%
- Activity (Mus musculus [4]): inactive
- IC50 (Bile salt export pump): > 11.8 µM
- Activity [5]: Non-toxic
- bioavailability [6]: 57.5%
- AUC(0-inf) [7]: 2190 ng·h/mL
- IC50 [8]: > 11.8 µM
- fraction unbound at 1 µM [9]: 0.354
- Vd [10]: 1 L/kg
- fraction unbound at 1 µM [11]: 0.211
- AUC(0-inf) [12]: 24500 ng·h/mL
- EC50 (Hepatitis B virus): 0.00063 µM
- Activity [13]: Non-toxic
- Activity (Mus musculus [14]): inactive
- Activity (MDCKII-MDR1): Active
- clearance [15]: 7.89 mL/min/kg
- Tmax [16]: 2.17 h
- clearance [17]: 6.09 mL/min/kg
- Activity [18]: Non-toxic
- AUC(0-inf) [19]: 8720 ng·h/mL
- IC50 [20]: > 11.8 µM
- blood plasma ratio at 1 h, 5 µM [21]: 0.82
- Activity [22]: Non-toxic

Structure (SMILES): C#CC1(N(COP(=O)([O-])[O-])C(=O)C(=O)c2c(C)c(C(=O)Nc3ccc(F)c(C#N)c3)n(C)c2C)COC1.[Na+].[Na+]
- fraction unbound at 2 µM [23]: 0.126
- Stability [24]: Stable
- Drug metabolism [25]: metabolite_detected
- Stability [26]: Stable
